A selection: hits, their analogues and other compounds. The true share with any hit is near 2.2%.
NS3 helicase inh = HCV NS3 helicase inhibition; inhibition, % at 10.9 µM; NS3 helicase DNA unwinding, Cy5 molecular beacon fluorescence; 290,000 tested, 0.56% active;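 active = inhibition above the mean of all tested compounds plus 3 SD, set per campaign, cut at about 35% in these data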
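System: NS3 helicase fragment of HCV / Schedule: 1 h at 25 °C / Control set: DMSO alone as 0% and 110 µM thioflavine S as 100% / Reagent: Cy5/quencher beacon DNA duplex and ATP to start / Technique: Cy5 fluorescence / Replication: singlicate / Evaluation: % inhibition of end-to-start signal ratio versus controls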
GPR7 antagonist = antagonists of human GPR7 (neuropeptides B/W receptor 1); GPR7-expressing cells, fluorescence antagonist assay; P48145; 290,000 tested, 1.1% active; inhibition, % at 4.4 µM; in the data active = inhibition above about 16%, passing the limit was not always enough;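 also: cells stimulated with the agonist NPW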
DAGLB inhibitor = diacylglycerol lipase beta (human) inhibition; Q8NCG7; HEK293T DAGLB membrane lysate, EnzChek fluorogenic substrate; inhibition, % at 5.17 µM; 340,000 tested, 0.059% active; AID 504411; in the data active = inhibition above about 34%
core dimer inh = HCV core protein dimerization inhibition | TR-FRET GST/Flag-core106 dimerization, 1536-well | 300,000 tested, 0.33% active | inhibition, % at 5 µM;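 active = inhibition above the mean of all tested compounds plus 3 SD, set per screening campaign, cut at about 45% in these data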
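System – GST-tagged and Flag-tagged HCV core protein residues 1-106 · Repeats – one well for each compound · Technique – TR-FRET 671 and 617 nm emission · Doses – one concentration, 5 µM, in 0.5% DMSO · Times – 4 h, 22.5 °C incubation · Also added – Eu donor and XL665 acceptor anti-tag antibodies · Measure – percent inhibition of core106 dimerization signal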
GRK2 aptamer HTS = human GRK2 inhibition via aptamer displacement | inhibition of aptamer binding, % at 10 µM | 330,000 tested, 0.59% active | P25098 | bead flow cytometry, FAM-aptamer displacement from GRK2;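 active = inhibition of aptamer binding above 40%, roughly 3 SD of noise, on plates passing a quality check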;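 also: median bead fluorescence of bound FAM aptamer so fluorescent compounds give negative values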
Target sequence (P25098 whole entry, looked up): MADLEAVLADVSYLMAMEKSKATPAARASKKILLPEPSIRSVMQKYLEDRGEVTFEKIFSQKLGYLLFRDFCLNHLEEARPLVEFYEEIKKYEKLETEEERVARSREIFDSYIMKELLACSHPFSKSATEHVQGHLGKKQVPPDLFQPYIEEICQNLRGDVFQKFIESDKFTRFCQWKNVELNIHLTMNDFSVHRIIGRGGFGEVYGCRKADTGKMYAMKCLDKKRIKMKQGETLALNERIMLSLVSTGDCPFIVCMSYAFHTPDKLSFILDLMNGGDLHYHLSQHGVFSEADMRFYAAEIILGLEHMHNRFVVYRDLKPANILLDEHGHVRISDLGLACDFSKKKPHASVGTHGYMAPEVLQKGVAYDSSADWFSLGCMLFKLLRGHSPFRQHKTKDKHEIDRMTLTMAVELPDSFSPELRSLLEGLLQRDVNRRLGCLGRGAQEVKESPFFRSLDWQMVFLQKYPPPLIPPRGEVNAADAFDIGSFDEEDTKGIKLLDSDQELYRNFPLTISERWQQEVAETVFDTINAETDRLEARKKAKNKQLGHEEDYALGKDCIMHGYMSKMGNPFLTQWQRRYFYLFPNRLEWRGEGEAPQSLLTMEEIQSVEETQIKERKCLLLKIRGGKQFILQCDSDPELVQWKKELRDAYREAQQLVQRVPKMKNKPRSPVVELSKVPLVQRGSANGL
FID counter = displaces DNA intercalator in HCV helicase counter-screen; DNA fluorescent intercalator displacement, fluorescence; inhibition, % at 7.9 µM; 290,000 tested, 0.17% active; in the data active = inhibition above about 37%;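 also: higher means more ethidium bromide displaced from hairpin DNA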
GPR7 antag conf = human GPR7 antagonism, confirmation assay; shares compounds with GPR7 antagonist; inhibition, % at 4.4 µM; GPR7-expressing cells, calcium fluorescence antagonist mode; 2,400 tested, 52% active; in the data active = inhibition above about 24%;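 also: stimulated with the GPR7 agonist NPW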
MCHR1 antagonist = MCHR1 (human) antagonism in GPR7 counter-screen | shares compounds with GPR7 antagonist | MCHR1-expressing cells, fluorescence antagonist assay | inhibition, % at 4.4 µM | 2,400 tested, 62% active; in the data active = inhibition above about 22%
Large screens that a line does not name were inactive (follow-up assays come after a bar, where shown).

Clc1ccc(OCCOCCN2CCc3ccccc3C2)c(Cl)c1	GPR7 antagonist 29.6 | GPR7 antag conf inactive | MCHR1 antagonist 30.4
O=C(COC(=O)c1cc(S(=O)(=O)N2CCOCC2)cs1)c1ccccc1	GPR7 antagonist 25 | GPR7 antag conf inactive | MCHR1 antagonist inactive
c1ccc(CCc2nn3c(Cn4nnc5ccccc54)nnc3s2)cc1	none
CC(CC(=O)N1CCN(c2cccc(Cl)c2)CC1)S(=O)(=O)c1ccc2c(c1)NC(=O)CO2 (centres undefined)	GPR7 antagonist 27.8 | GPR7 antag conf 36.9 | MCHR1 antagonist 77.2
O=C1CN(C(=O)N[C@@H](Cc2ccccc2)C(=O)N[C@H](Cc2ccccc2)C(=O)O)c2ccccc2N1	none
COc1cccc(CNCCc2c[nH]c3ccccc23)c1OCc1ccccc1	GPR7 antagonist 56.1, FID counter 51.8 | GPR7 antag conf 59.9 | MCHR1 antagonist 67.2
Cc1cc(C)nc(/N=C(\N)Nc2cccc(OCc3ccccc3)c2)n1	GPR7 antagonist 97 | GPR7 antag conf 91 | MCHR1 antagonist 105
CCn1c(=O)c(=O)[nH]c2cc(C(=O)NCc3ccc(F)cc3)ccc21	none
O=C1NC(=S)S/C1=C\c1coc2ccc(O)cc2c1=O	GPR7 antagonist 21 | GPR7 antag conf inactive | MCHR1 antagonist inactive
CC1(C)CC(=O)C(C=NCCCO)=C(O)C1	GPR7 antagonist 27.0 | GPR7 antag conf inactive | MCHR1 antagonist inactive
CN(c1ccc(C(=O)N2CCN(Cc3ccccc3)CC2)cc1)S(=O)(=O)c1ccc(Cl)cc1	GPR7 antagonist 31.8 | GPR7 antag conf inactive | MCHR1 antagonist 33.2
COC(=O)c1cc(NC(=O)c2c(-c3c(Cl)cccc3Cl)noc2C)ccc1N1CCOCC1	GPR7 antagonist 24.2 | GPR7 antag conf inactive | MCHR1 antagonist inactive
COc1ccc(Cn2nnnc2CN2CCC(c3nc4ccccc4s3)CC2)cc1	GPR7 antagonist 29.4 | GPR7 antag conf 35.5 | MCHR1 antagonist 63.9
CN(C)c1ccc(CNCCC(Cc2ccccc2)c2ccco2)cc1 (centres undefined)	none
Cn1c(N)c(C(=O)COC(=O)c2cc(-c3ccco3)nc3ccccc23)c(=O)n(C)c1=O	none (no result: core dimer inh, GRK2 aptamer HTS)
CCCC(=O)N(CCN(Cc1ccccc1)C(=O)CCC)Cc1ccccc1	GPR7 antagonist 31.2 | GPR7 antag conf 43.1 | MCHR1 antagonist 30.6
COc1cc(OC)c(/C=N/N2CCN(c3ccccc3OC)CC2)c(OC)c1	none
O=C1OC(c2cccs2)=N/C1=C/c1ccc(-c2cccc(C(=O)O)c2)o1	none (no result: core dimer inh, GRK2 aptamer HTS)
CCSc1nccc(-c2nn(-c3ccc(C)cc3)ccc2=O)n1	GPR7 antagonist 23 | GPR7 antag conf inactive | MCHR1 antagonist 25
Cc1cccc(C)c1NC(=O)CN(C)CC(=O)Nc1ccccc1Oc1ccccc1	GPR7 antagonist 32.0 | GPR7 antag conf 26.5 | MCHR1 antagonist 26.0
CN(CC(=O)Nc1cccc(F)c1)CC(=O)N(C)CC(=O)Nc1ccccc1Br	none (no result: NS3 helicase inh, GPR7 antagonist, core dimer inh, FID counter)
Cc1cccc(NC(=O)CNC(=O)CN2C(=O)NC(C)(CCC(C)C)C2=O)c1C (centres undefined)	none (no result: NS3 helicase inh, GPR7 antagonist, core dimer inh, GRK2 aptamer HTS, FID counter)
COCCN1Cc2cccc(C(=O)Nc3ccc(S(=O)(=O)N4CCCCC4)cc3)c2C1=O	GPR7 antagonist 24 | GPR7 antag conf inactive | MCHR1 antagonist inactive
Fc1cc(Cl)ccc1NC1=NCCCCC1	none
CC1(C)CC(=O)C(C=NCC2CCN(C(=S)Nc3cccc(Cl)c3)CC2)=C(O)C1	none
COc1ccc([N+](=O)[O-])cc1N(CC(O)CN(CC(C)C)CC(C)C)S(=O)(=O)c1ccccc1 (centres undefined)	GPR7 antagonist 34 | GPR7 antag conf 45 | MCHR1 antagonist 54
CC1CCCN(S(=O)(=O)c2ccc(S(=O)(=O)NC(C)c3cccs3)cc2)C1 (centres undefined)	GPR7 antagonist 48 | GPR7 antag conf 53 | MCHR1 antagonist 32
COc1ccc(S(=O)(=O)N2CCC(C(=O)NCCc3ccc4c(c3)OCO4)CC2)cc1	GPR7 antagonist 28 | GPR7 antag conf inactive | MCHR1 antagonist inactive
COc1ccc(/C=C2\SC(=O)N(CC(=O)Nc3ccc(F)cc3)C2=O)cc1O	GPR7 antagonist 29 | GPR7 antag conf inactive | MCHR1 antagonist inactive
CC1C/C(=C/c2cccs2)C(=O)/C(=C/c2cccs2)C1 (centres undefined)	none
N/C(=N\c1nc2c(c(=O)[nH]1)CCCC2)Nc1ccccc1	GPR7 antagonist 31 | GPR7 antag conf inactive | MCHR1 antagonist inactive
O=C(Nc1ccc(S(=O)(=O)N2CCCCC2)cc1)c1ccc(CN2CCc3ccccc3C2)cc1	GPR7 antagonist 25 | GPR7 antag conf 49 | MCHR1 antagonist 57
O=C(NC1CCC(O)CC1)c1cccnc1Sc1ccccc1Cl (centres undefined)	none
O=C(CSc1cccc(C(F)(F)F)c1)N1CCN(S(=O)(=O)c2ccccc2)CC1	GPR7 antagonist 34.0 | GPR7 antag conf inactive | MCHR1 antagonist inactive
Cc1ccnc(SCc2ccc(C(=O)O)cc2)n1	none
CCCCCCCN1C(Nc2ccccc2)=NC[C@@H]1Cc1ccccc1	GPR7 antagonist 50 | GPR7 antag conf 48 | MCHR1 antagonist 48
Cc1ccc(CNC(=O)C2CC(c3cccc([N+](=O)[O-])c3)=NO2)cc1 (centres undefined)	GPR7 antagonist 31.9 | GPR7 antag conf inactive | MCHR1 antagonist 33.9
Cc1nc2nc(SCc3ccccc3)[nH]n2c(=O)c1CCC(C)C	none
Cc1cc2c(cc(C(=O)OCC(=O)NCc3ccco3)n2C)s1	GPR7 antagonist 28.6 | GPR7 antag conf inactive | MCHR1 antagonist 22.0
COc1ccc(C2=C(C)C(N3CCN(C(=O)c4ccco4)CC3)=NS2(=O)=O)cc1	none
C(=C\c1ccccc1)/CSc1nnc(-c2cnccn2)n1Cc1ccco1	GPR7 antagonist 21 | GPR7 antag conf 24 | MCHR1 antagonist 39
CC1(c2ccc(OC(F)F)cc2)NC(=O)N(CC(=O)Nc2ccccc2)C1=O (centres undefined)	GPR7 antagonist 88.7 | GPR7 antag conf 84.8 | MCHR1 antagonist 83.7
CC(C)CN(C(=O)COC(=O)CSc1ccc([N+](=O)[O-])cc1)C1CCS(=O)(=O)C1 (centres undefined)	none (no result: NS3 helicase inh, GPR7 antagonist, FID counter)
O=C(Nc1nc(-c2ccc(S(=O)(=O)N3CCOCC3)cc2)cs1)c1ccccc1	GPR7 antagonist 34 | GPR7 antag conf 61 | MCHR1 antagonist 76
Nc1nc2n(n1)C(c1cccc(Br)c1)CC(c1ccc(F)cc1)N2 (centres undefined)	GPR7 antagonist 34.7 | GPR7 antag conf inactive | MCHR1 antagonist inactive

Screening results as filed in PubChem BioAssay.
